From PMC9398548 (European journal of pharmaceutical sciences : official …, 2020)
Where two headings read alike, the source gives them in different places.

How the values were obtained:
[1] = test system: human colon cancer HT-29 cells; settings: read-out: antiproliferative IC50, HT-29 cells; ref Bonnet et al., 2014; cited from earlier work
[2] = test system: human prostate cancer PC-3 cells; settings: read-out: antiproliferative IC50, PC-3 cells; ref Bonnet et al., 2014; cited from earlier work
[3] = test system: murine leukemia P-388 cells; settings: read-out: antiproliferative IC50, P-388 cells; ref Bonnet et al., 2014; cited from earlier work
HDAC6 = molecular target: T1, HDAC6 (Homo sapiens, UniProt Q9UBN7); test: HDAC enzyme activity assay, HDAC6; format: biochemical
T1 sequence (Q9UBN7 1-1215): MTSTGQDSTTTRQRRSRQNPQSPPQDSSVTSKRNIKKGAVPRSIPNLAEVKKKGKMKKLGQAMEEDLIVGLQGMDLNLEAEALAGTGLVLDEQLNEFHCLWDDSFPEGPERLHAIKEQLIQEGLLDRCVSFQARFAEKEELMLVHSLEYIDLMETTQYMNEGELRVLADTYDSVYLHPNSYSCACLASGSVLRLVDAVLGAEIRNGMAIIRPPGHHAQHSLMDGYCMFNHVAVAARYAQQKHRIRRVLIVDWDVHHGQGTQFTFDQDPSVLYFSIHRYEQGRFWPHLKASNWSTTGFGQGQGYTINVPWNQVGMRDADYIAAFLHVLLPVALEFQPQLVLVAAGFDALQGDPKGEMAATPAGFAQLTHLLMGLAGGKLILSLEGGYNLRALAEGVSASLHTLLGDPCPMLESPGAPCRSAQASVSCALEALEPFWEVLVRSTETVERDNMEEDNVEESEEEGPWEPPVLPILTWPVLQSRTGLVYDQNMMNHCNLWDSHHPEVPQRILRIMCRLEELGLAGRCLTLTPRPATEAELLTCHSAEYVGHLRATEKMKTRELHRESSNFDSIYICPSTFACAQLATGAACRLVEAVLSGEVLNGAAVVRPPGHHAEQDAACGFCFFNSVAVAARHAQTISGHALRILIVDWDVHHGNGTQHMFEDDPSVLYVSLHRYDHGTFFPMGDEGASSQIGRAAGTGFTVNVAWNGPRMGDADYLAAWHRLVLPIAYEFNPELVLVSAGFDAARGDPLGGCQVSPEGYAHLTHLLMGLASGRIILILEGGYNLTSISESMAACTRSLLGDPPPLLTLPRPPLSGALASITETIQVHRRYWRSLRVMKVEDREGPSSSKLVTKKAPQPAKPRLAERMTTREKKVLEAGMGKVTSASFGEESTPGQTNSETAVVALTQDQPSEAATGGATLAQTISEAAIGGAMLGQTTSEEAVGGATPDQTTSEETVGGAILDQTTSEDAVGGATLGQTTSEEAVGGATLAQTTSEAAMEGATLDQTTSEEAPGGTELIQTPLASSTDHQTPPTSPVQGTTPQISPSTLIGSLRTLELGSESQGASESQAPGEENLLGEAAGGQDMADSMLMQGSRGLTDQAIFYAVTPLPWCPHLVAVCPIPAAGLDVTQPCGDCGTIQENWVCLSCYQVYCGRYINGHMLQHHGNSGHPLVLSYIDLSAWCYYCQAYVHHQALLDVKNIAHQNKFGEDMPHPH

HDAC8 = molecular target: T2, HDAC8 (Homo sapiens, UniProt Q9BY41); test: HDAC enzyme activity assay, HDAC8; format: biochemical; settings: for HDAC-8 relative enzyme activity: primary screening at 50 μM
T2 sequence (Q9BY41 1-377): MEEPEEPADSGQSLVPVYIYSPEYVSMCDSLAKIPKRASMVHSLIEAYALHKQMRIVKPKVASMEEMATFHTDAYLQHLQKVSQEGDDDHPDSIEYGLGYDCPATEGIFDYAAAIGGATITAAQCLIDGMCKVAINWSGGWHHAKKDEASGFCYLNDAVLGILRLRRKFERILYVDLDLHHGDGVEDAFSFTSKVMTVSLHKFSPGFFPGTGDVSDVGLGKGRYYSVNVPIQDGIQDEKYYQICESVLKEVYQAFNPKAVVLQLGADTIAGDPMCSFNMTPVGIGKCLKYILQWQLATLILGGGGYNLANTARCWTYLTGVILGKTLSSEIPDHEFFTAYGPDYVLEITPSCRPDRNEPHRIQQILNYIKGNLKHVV
Method in brief: (§1)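 Enzymes were recombinant: HDAC8, and the codon-optimised human HDAC4 catalytic domain (pET14b). Serial inhibitor dilutions in 25 mM Tris-HCl, 75 mM KCl, 0.001% Pluronic F-127, pH 8.0 were pre-incubated with enzyme for 1 h at 30 °C. Reaction ran 60 min at 30 °C with 20 μM Boc-Lys(trifluoroacetyl)-AMC and was stopped with 1.7 μM SATFMK. Trypsin (0.4 mg/ml) released AMC; fluorescence read at Ex 350/Em 450 nm. Triplicate; IC50 from dose-response curves.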

CEM cells = test: MTT cytotoxicity assay in CEM cells; format: cell-based; settings: read-out: CEM- IC50, 48 h, Mean±SD, n=3
Method in brief: (§2)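 Cells were grown in suspension in RPMI 1640 with 10% FBS and penicillin/streptomycin/amphotericin B at 37 °C under 5% CO2. They were seeded at ~5×10^3 cells/well, kept overnight, then exposed to test compounds diluted in DMSO for 48 h. Cells were pelleted (300 g, 4 °C, 5 min) and washed twice in phosphate buffer. MTT (5 mg/ml stock) was added for 4 h at 37 °C, formazan dissolved in DMSO, and A570 read. Triplicate; IC50 given as mean±SD.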

K562 cells = test: MTT cytotoxicity assay in K562 cells; format: cell-based; settings: read-out: K562- IC50
Method in brief: as §2

HDAC1 = HDAC1 (Homo sapiens, UniProt Q13547); test: HDAC enzyme activity assay, HDAC1; format: biochemical
HDAC4 = HDAC4 (Homo sapiens, UniProt P56524); test: HDAC enzyme activity assay, HDAC4; format: biochemical
Method in brief: as §1

[4] = read-out: HDAC6 IC50, Means ±SD, n=3
[5] = read-out: HDAC8 IC50, Means ±SD, n=3
[6] = read-out: HDAC1 IC50, Means ±SD, n=3
[7] = read-out: HDAC4 IC50, Means ±SD, n=3

Chain of HDAC4 (P56524 655-1084 limits assumed): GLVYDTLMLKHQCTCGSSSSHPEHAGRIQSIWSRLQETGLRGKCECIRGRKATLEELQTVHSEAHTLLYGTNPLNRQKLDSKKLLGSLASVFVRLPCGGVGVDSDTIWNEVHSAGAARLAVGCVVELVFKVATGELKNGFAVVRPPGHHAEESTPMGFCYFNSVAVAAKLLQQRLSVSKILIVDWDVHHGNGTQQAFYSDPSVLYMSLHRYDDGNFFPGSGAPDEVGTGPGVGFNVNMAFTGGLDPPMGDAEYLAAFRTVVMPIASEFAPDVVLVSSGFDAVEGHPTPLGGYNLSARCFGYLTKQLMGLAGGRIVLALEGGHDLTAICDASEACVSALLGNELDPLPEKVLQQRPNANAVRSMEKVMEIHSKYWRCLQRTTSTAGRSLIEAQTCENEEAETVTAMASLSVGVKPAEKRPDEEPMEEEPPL
Chain of HDAC1 (Q13547 whole entry, species assumed): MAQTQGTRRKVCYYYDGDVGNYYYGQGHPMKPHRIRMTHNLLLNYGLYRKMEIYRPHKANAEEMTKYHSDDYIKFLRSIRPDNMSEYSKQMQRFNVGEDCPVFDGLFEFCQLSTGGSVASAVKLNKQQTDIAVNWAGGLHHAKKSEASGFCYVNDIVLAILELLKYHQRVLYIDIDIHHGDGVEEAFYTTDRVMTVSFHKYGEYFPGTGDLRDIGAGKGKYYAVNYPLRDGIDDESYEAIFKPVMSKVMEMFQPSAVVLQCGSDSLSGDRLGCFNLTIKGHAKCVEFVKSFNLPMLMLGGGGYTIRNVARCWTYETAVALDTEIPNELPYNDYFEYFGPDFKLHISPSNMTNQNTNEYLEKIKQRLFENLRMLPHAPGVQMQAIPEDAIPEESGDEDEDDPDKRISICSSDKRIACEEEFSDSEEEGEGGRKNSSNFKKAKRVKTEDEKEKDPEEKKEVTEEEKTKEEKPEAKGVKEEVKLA

SMILES	IC50 (HDAC6; [4])	HDAC-8 relative enzyme activity (HDAC8)	IC50 (HDAC8; [5])	IC50 (HDAC1; [6])	IC50 (HDAC4; [7])	IC50 (HDAC6)	IC50 (HDAC8)	IC50 (HDAC1)	IC50 (HDAC4)	IC50 [1]	IC50 [2]	IC50 [3]	IC50 (CEM cells)	IC50 (K562 cells; MTT, 48 h, Mean±SD, n=3)	IC50 (K562 cells; Homo sapiens, K562, 48 h)
O=C1C[C@@H]2/C(=C(O)\C=C\c3ccccc3)C(=O)C=C[C@@H]2O1 [(+)-Cryptocaryone]	–	–	–	–	–	–	–	–	–	320 nM	1600 nM	40 nM	–	–	–
Cc1ccc(C=C2SC(=O)N(CC(=O)Nc3ccc(Cl)cc3C(F)(F)F)C2=O)cc1C [Compound G3, N-(4-Chloro-2-trifluoromethylphenyl)-2-[5-(3,4-dimethylbenzylidene)-2,4-dioxothiazolidin-3-yl] acetamide]	17 ± 2 µM	< 50%	16 ± 2 µM	> 50 µM	> 50 µM	–	–	–	–	–	–	–	25.9 ± 2.95 µM	26.4 ± 3.07 µM	–
O=C(CN1C(=O)SC(=Cc2ccc(Br)cc2)C1=O)Nc1ccc(Cl)cc1C(F)(F)F [Compound G1, 2-[5-(4-Bromobenzylidene)-2,4-dioxo-thiazolidin-3-yl]-N-(4-chloro-2-trifluromethylphenyl) acetamide]	16 ± 2 µM	< 50%	20 ± 3 µM	> 50 µM	> 50 µM	–	–	–	–	–	–	–	25.1 ± 1.84 µM	24 ± 0.58 µM	–

The next lines start with results.

IC50 (HDAC6; [4])	HDAC-8 relative enzyme activity (HDAC8)	IC50 (HDAC8; [5])	IC50 (HDAC1; [6])	IC50 (HDAC4; [7])	IC50 (HDAC6)	IC50 (HDAC8)	IC50 (HDAC1)	IC50 (HDAC4)	SMILES	IC50 [1]	IC50 [2]	IC50 [3]	IC50 (CEM cells)	IC50 (K562 cells; MTT, 48 h, Mean±SD, n=3)	IC50 (K562 cells; Homo sapiens, K562, 48 h)
–	< 50%	–	–	–	42 µM	11 ± 1 µM	> 50 µM	> 50 µM	O=C(CN1C(=O)SC(=Cc2ccccc2)C1=O)Nc1ccc(Cl)cc1C(F)(F)F [Compound G13, 2-[5-Benzylidene-2,4-dioxothiazolidin-3-yl]-N-(4-chloro-2-trifluoromethylphenyl)acetamide]	–	–	–	–	–	41.7 ± 3.9 µM
–	< 50%	–	–	–	14 ± 3 µM	18 ± 2 µM	31 ± 1.1 µM	> 50 µM	Cc1ccc(C=C2SC(=O)N(CC(=O)Nc3ccc(Cl)cc3C(F)(F)F)C2=O)cc1 [Compound G11, N-(4-Chloro-2-trifluoromethylphenyl)-2-[5-(4-methylbenzylidene)-2,4-dioxothiazolidin-3-yl]acetamide]	–	–	–	–	–	34.6 ± 3.57 µM
